The results in this text go back to ChEMBL document CHEMBL2203129, “Structure-activity relationship studies of naphthol AS-E and its derivatives as anticancer agents by inhibiting CREB-mediated gene transcription” (Bioorg Med Chem, 2012).

pIC50: −log10 of the molar value.

Assay [1] is described as follows: Inhibition of KIX domain of CBP interaction with KID domain of CREB after 20-24 hrs by Renilla luciferase complementation assay. The essentials: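 RLucC-KIX (20 ng) and KID-RLucN lysate (1.0 µg) per reaction in Renilla lysis buffer with compound, incubated at 4 °C for 20–24 h; residual luminescence read with benzyl-coelenterazine in PBS pH 7.4.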
The subject of the next assay is MDA-MB-231. The assay can be described thus: Growth inhibition of human MDA-MB-231 cells after 72 hrs by MTT assay. Particulars: MDA-MB-231, 72 h. The assay is classed as functional. (Tetrazolium assays rely on reduction of a dye to a coloured formazan, in cell work by metabolically active cells.)
In a further assay the test system is A549. The assay can be described thus: Growth inhibition of human A549 cells after 72 hrs by MTT assay. Type of assay: functional. Particulars: A549, 72 h.
A further assay has as its system MCF7. The assay can be described thus: Growth inhibition of human MCF7 cells after 72 hrs by MTT assay. Type of assay: functional. Particulars: MCF7, 72 h.
Assay [2] in a line: Inhibition of CREB-mediated gene transcription in human HEK293T cells by renilla luciferase reporter assay. Type of assay: cell-based. To be noted: HEK-293T. The essentials: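 HEK 293T cells transfected with pCRE-RLuc, replated after 3 h and attached overnight; compound added, then forskolin (final 10 µM) 30 min later; 5 h at 37 °C.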
On the technique in general: In a reporter assay the amount or activity of a reporter protein is the signal.

In a further assay the test system is MDA-MB-468. As to the kind of experiment: Growth inhibition of human MDA-MB-468 cells after 72 hrs by MTT assay. The assay is classed as functional. To be noted: MDA-MB-468, 72 h.

Consider `O=C(Nc1ccc(I)cc1)c1cc2ccccc2cc1O`, for which the negative-log IC50 (pIC50) was 4.46 in assay [1] and 5.30 in assay [2]. The GI50 in the assay on MDA-MB-231 was 7.87 µM; in the assay on A549, 5.51 µM; with MCF7, 9.76 µM; in the assay on MDA-MB-468, 2.94 µM.

As to `O=C(Nc1ccncc1)c1cc2ccccc2cc1O`, the values for the pIC50 in assay [1] and in assay [2] were 4.79 and 4.68, respectively. Besides, the GI50 with MDA-MB-231 is 35.5 µM; in the assay on A549, 25 µM; in the assay with MCF7, 15.8 µM; in the assay with MDA-MB-468, 63.4 µM.

Regarding `O=C(Nc1ccccn1)c1cc2ccccc2cc1O`, the pIC50 in assay [1] is 5.77; in assay [2], < 4.30. For the same compound, the GI50 is 44.2 µM in the assay with MDA-MB-231, 75.8 µM with A549, 6.25 µM with MCF7 and 5.69 µM in the assay with MDA-MB-468.

For the compound `O=C(Nc1cnccn1)c1cc2ccccc2cc1O`, the pIC50 in assay [1] was 4.69; in assay [2], < 4.30. The GI50 in the assay on MDA-MB-231 was > 100 µM; in the assay with A549 it was 33.2 µM; with MCF7, 17.9 µM; in the assay with MDA-MB-468 it was 37.6 µM.

Take `O=C(Nc1ccccc1Cl)c1cc2ccccc2cc1O`: the pIC50 in assay [1] was 5.27; in assay [2], 5.24. The GI50 in the assay on MDA-MB-231 came out at 17.2 µM; in the assay with A549 it was 4.83 µM; with MCF7, 2.27 µM; with MDA-MB-468, 6.65 µM.

Take `O=C(Nc1ccc(F)c(Cl)c1)c1cc2ccccc2cc1O`: the pIC50 is 5.29 in assay [1] and 5.64 in assay [2]. Further, the GI50 in the assay with MDA-MB-231 stood at 2.2 µM; in the assay with A549, 3.65 µM; in the assay with MCF7 it was 6.86 µM; in the assay on MDA-MB-468, 0.85 µM.

Take `O=C(Nc1ccc(C(F)(F)F)cc1)c1cc2ccccc2cc1O`: the pIC50 in assay [1] was < 4.30; in assay [2] it was 5.17. The 50% growth inhibitory concentration (GI50) in the assay with MDA-MB-231 worked out at 64.2 µM; in the assay on A549, 4.15 µM; in the assay with MCF7, 3.62 µM; with MDA-MB-468 it was 63.3 µM.

For the compound `O=C(Nc1ccc(Br)cc1)c1cc2ccccc2cc1O`, the pIC50 in assay [1] was 5.02; in assay [2], 5.46. Further, the 50% growth inhibitory concentration (GI50) in the assay with MDA-MB-231 was found to be 9.93 µM; in the assay on A549, 3.98 µM; in the assay on MCF7, 1.83 µM; with MDA-MB-468, 6.61 µM.

Broadly, the pIC50 is the IC50 on a negative log10 scale, so that one unit is a factor of ten. As a reminder, the GI50 is the concentration that inhibits growth by half. Higher therefore signals less potent growth inhibition.
